Active and inactive are the calls of the source. The rule behind the calls is not given here.
Legend:
[1] = test system: RAW264.7; experiment: Effect on inflammatory mediators in LPS-stimulated mouse RAW264.7 cells assessed as 5-LO accumulation at 20 uM after 24 hrs by dot immunoblotting; assay type: functional
How it was run: (§1)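 Cells treated 24 h with 20 µM compound, with or without LPS (1 µg/ml). 20 µg soluble lysate protein dot-blotted onto nitrocellulose and probed with rabbit anti-mouse COX-2 or 5-LO, HRP anti-rabbit secondary and OPD colour. Intensity normalised to β-actin dots; four repeats.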

[2] = test system: RAW264.7; experiment: Effect on inflammatory mediators in mouse RAW264.7 cells assessed as TNF-alpha accumulation at 20 uM after 24 hrs by ELISA; assay type: functional
How it was run: (§2)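 RAW 264.7 given 20 µM compound for 24 h, alone or together with LPS at 1 µg/ml. TNF-α and PGE2 in harvested supernatants quantified with commercial ELISA kits per manufacturer; four repeats, means reported.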

[3] = test system: RAW264.7; experiment: Effect on inflammatory mediators in LPS-stimulated mouse RAW264.7 cells assessed as COX-2 accumulation at 20 uM after 24 hrs by dot immunoblotting; assay type: functional; how it was run: as §1
[4] = Hydroxyl radical scavenging activity assessed as trolox equivalents at 1 uM by ORAC assay; assay type: functional
How it was run: (§3)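 β-Phycoerythrin fluorescence decay followed kinetically for 2 h at 37 °C with 1 µM compound, against peroxyl and hydroxyl radicals. One ORAC unit = net protection given by 1.0 µM Trolox.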

[5] = test system: RAW264.7; experiment: Effect on inflammatory mediators in mouse RAW264.7 cells assessed as COX-2 accumulation at 20 uM after 24 hrs by dot immunoblotting; assay type: functional; how it was run: as §1
[6] = test system: RAW264.7; experiment: Effect on inflammatory mediators in mouse RAW264.7 cells assessed as nitrite accumulation at 20 uM after 24 hrs by Griess assay; assay type: functional
How it was run: (§4)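 Cells in phenol red-free RPMI-1640 with 10% FBS treated 24 h with 20 µM compound, with or without LPS (1 µg/ml). Supernatant mixed 1:1 with Griess reagent for 10 min, A550 read against a sodium nitrite standard curve, then normalised to BCA protein.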

[7] = test system: RAW264.7; experiment: Effect on inflammatory mediators in mouse RAW264.7 cells assessed as PGE2 accumulation at 20 uM after 24 hrs by ELISA; assay type: functional; how it was run: as §2
[8] = test system: RAW264.7; experiment: Cytotoxicity against mouse RAW264.7 cells assessed as cell viability after 24 hrs by MTT assay; assay type: cell-based; conditions: RAW264.7, 24 h, in the assay text read “MTT assay” for “ultra gel clot assay”
How it was run: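 RAW 264.7 macrophages (5×10^4 cells/well) exposed 24 h at 37 °C to a range of compound concentrations, then read by MTT reduction to formazan, solubilised in acidic isopropanol. Viability expressed as mean % of untreated cells (n = 4); 1000 U/ml M-CSF as positive control. IC50 derived.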

[9] = test system: RAW264.7; experiment: Effect on inflammatory mediators in mouse RAW264.7 cells assessed as 5-LO accumulation at 20 uM after 24 hrs by dot immunoblotting; assay type: functional; how it was run: as §1
[10] = Antioxidant activity assessed as superoxide radical scavenging activity; assay type: functional
How it was run: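 Non-cellular assay; superoxide generated by oxidation of 50 µM hypoxanthine with 12 mU xanthine oxidase. Scavenging followed as the rate of nitroblue tetrazolium reduction to formazan. SC50 taken from dose-dependent curves of serial dilutions; superoxide dismutase as standard inhibitor.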

[11] = Peroxyl radical scavenging activity assessed as trolox equivalents at 1 uM by ORAC assay; how it was run: as §3
[12] = test system: RAW264.7; experiment: Effect on mouse RAW264.7 cell function assessed as FITC-LPS binding to macrophage after 15 mins by fluorimetry; assay type: functional, cell-based
How it was run: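 5×10^5 RAW 264.7 cells pre-incubated 15 min at 37 °C with compound in RPMI-1640 plus 10% FBS as the CD14/LBP source. FITC-LPS (200 ng/ml) then added for 1 h. After PBS wash, fluorescence read at ex 485/em 530 nm and median fluorescence intensity reported.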

[13] = test system: RAW264.7; experiment: Effect on inflammatory mediators in LPS-stimulated mouse RAW264.7 cells assessed as TNF-alpha accumulation at 20 uM after 24 hrs by ELISA; assay type: functional; how it was run: as §2
[14] = test system: RAW264.7; experiment: Effect on inflammatory mediators in LPS-stimulated mouse RAW264.7 cells assessed as PGE2 accumulation at 20 uM after 24 hrs by ELISA; assay type: functional; how it was run: as §2
[15] = test system: RAW264.7; experiment: Effect on inflammatory mediators in LPS-stimulated mouse RAW264.7 cells assessed as nitrite accumulation at 20 uM after 24 hrs by Griess assay; assay type: functional; how it was run: as §4
[16] = test system: RAW264.7; experiment: Induction of phagocytosis in mouse RAW264.7 cells assessed as phagocytic activity against FITC-zymosan after 1 hr by fluorimetry; assay type: functional, cell-based
How it was run: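 Cells at 1×10^5/well in phenol red-free RPMI-1640 rested 24 h, then given compound for 1 h. FITC-zymosan added for a further 1 h; cells washed three times and lysed with Triton X-100. Fluorescence read at 485/530 nm and expressed relative to untreated cells (100%).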

[17] = test system: RAW264.7; experiment: Effect on inflammatory mediators in LPS-stimulated mouse RAW264.7 cells assessed as nitrite accumulation at 20% IC50 after 24 hrs by Griess assay; assay type: functional
[18] = test system: RAW264.7; experiment: Effect on inflammatory mediators in mouse RAW264.7 cells assessed as 5-LO accumulation at 20% IC50 after 24 hrs by dot immunoblotting; assay type: functional
How it was run: (§5)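 20 µg lysate protein dot-blotted, probed with anti-mouse COX-2 or 5-LO, detected by HRP/OPD and normalised to β-actin.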

[19] = test system: RAW264.7; experiment: Effect on inflammatory mediators in mouse RAW264.7 cells assessed as PGE2 accumulation at 20% IC50 after 24 hrs by ELISA; assay type: functional
[20] = test system: RAW264.7; experiment: Effect on inflammatory mediators in LPS-stimulated mouse RAW264.7 cells assessed as TNF-alpha accumulation at 20% IC50 after 24 hrs by ELISA; assay type: functional
[21] = test system: RAW264.7; experiment: Effect on inflammatory mediators in LPS-stimulated mouse RAW264.7 cells assessed as PGE2 accumulation at 20% IC50 after 24 hrs by ELISA; assay type: functional
[22] = test system: RAW264.7; experiment: Effect on inflammatory mediators in mouse RAW264.7 cells assessed as nitrite accumulation at 20% IC50 after 24 hrs by Griess assay; assay type: functional
[23] = test system: RAW264.7; experiment: Effect on inflammatory mediators in mouse RAW264.7 cells assessed as TNF-alpha accumulation at 20% IC50 after 24 hrs by ELISA; assay type: functional
[24] = test system: RAW264.7; experiment: Effect on inflammatory mediators in LPS-stimulated mouse RAW264.7 cells assessed as 5-LO accumulation at 20% IC50 after 24 hrs by dot immunoblotting; assay type: functional; how it was run: as §5
[25] = test system: RAW264.7; experiment: Effect on inflammatory mediators in LPS-stimulated mouse RAW264.7 cells assessed as COX-2 accumulation at 20% IC50 after 24 hrs by dot immunoblotting; assay type: functional; how it was run: as §5
[26] = test system: RAW264.7; experiment: Effect on inflammatory mediators in mouse RAW264.7 cells assessed as COX-2 accumulation at 20% IC50 after 24 hrs by dot immunoblotting; assay type: functional; how it was run: as §5

| Compound | Activity [1] [%] | Activity [2] [pg] | Activity [3] [%] | Activity [4] | Activity [5] [%] | Activity [6] [nmol] | Activity [7] [pg] | IC50 [8] [µM] | Activity [9] [%] | SC50 [10] [µg/mL] | Activity [11] | Activity [12] | Activity [13] [pg] | Activity [14] [pg] | Activity [15] [nmol] | Activity [16] | also measured |
| --- | --- | --- | --- | --- | --- | --- | --- | --- | --- | --- | --- | --- | --- | --- | --- | --- | --- |
| COc1ccc(-c2cc(-c3ccc4c(c3)CCCC4)nc(Cl)c2C#N)cc1OC | 84.5 | 810.75 | 88.7 | 0.35 | 36.6 | 512.35 | 38.33 | > 50 | 25.3 | 87.9 | 0.61 | inactive | 5716.66 | 3325.87 | 766.85 | inactive | – |
| COc1ccc(-c2cc(-c3ccc4c(c3)CCCC4)[nH]c(=S)c2C#N)cc1OC | – | – | – | 0.85 | – | – | – | 29.4 | – | 65.4 | 0.9 | – | – | – | – | – | Activity [17]: 380.12 nmol; Activity [18]: 18.3%; Activity [19]: 28.66 pg; Activity [20]: 4652.4 pg; Activity [21]: 3309.3 pg; Activity [22]: 8.58 nmol; Activity [23]: 79.18 pg; Activity [24]: 85.4%; Activity [25]: 72.8%; Activity [26]: 12.3% |
| COc1ccc(-c2cc(-c3ccc4c(c3)CCCC4)nc3[nH]nc(N)c23)cc1OC | 81.8 | 94.88 | 63.7 | 5.85 | 15.7 | 10.53 | 28.6 | > 50 | 24 | > 100 | 1.92 | – | 4185.85 | 3415.23 | 145.67 | – | – |
| CC(C)c1ccc(-c2cc(-c3ccc4c(c3)CCCC4)nc3[nH]nc(N)c23)cc1 | – | 105.6 | – | 2.28 | – | 5.62 | 32.21 | > 50 | – | 21.9 | 2.45 | Active | 1925.78 | 2974.23 | 62.42 | Active | – |
| COc1ccc(-c2cc(-c3ccc4c(c3)CCCC4)nc(OCC(=O)NN)c2C#N)cc1OC | 83.2 | 124.68 | 71.3 | 5.84 | 10.2 | 1.34 | 25.6 | 3.1 | 13.8 | 8.67 | 5.12 | – | 4924.22 | 3111.94 | 78.54 | – | – |
| COc1ccc(-c2cc(-c3ccc4c(c3)CCCC4)nc(OCC(=O)NCc3ccccc3)c2C#N)cc1OC | 77.4 | 116.8 | 73.3 | 2.31 | 23.7 | 26.65 | 53.1 | – | 18.9 | 19.9 | 3.56 | inactive | 854.16 | 2018.96 | 155.25 | inactive | – |
| N#Cc1c(-c2c[nH]c3ccccc23)cc(-c2ccc3c(c2)CCCC3)[nH]c1=O | 82.3 | 88.44 | 82.4 | 0.21 | 16.3 | 16.25 | 32.63 | > 100 | 23.5 | 78.5 | 0.35 | – | 5100.15 | 3210.3 | 505.75 | Active | – |
| COc1ccc(-c2cc(-c3ccc4c(c3)CCCC4)[nH]c(=O)c2C#N)cc1OC | 92.1 | 69.56 | 76.3 | 0.54 | 14.6 | 14.8 | 30.35 | > 100 | 15.8 | > 100 | 0.41 | – | 3860.25 | 3120.45 | 355.78 | – | – |
| N#Cc1c(-c2c[nH]c3ccccc23)cc(-c2ccc3c(c2)CCCC3)[nH]c1=S | 69.4 | 75.4 | 59.8 | 4.2 | 28.1 | 15.5 | 49.82 | > 100 | 23.8 | 4.22 | 6.13 | – | 4925.35 | 3005.3 | 480.05 | – | – |
| CC(C)c1ccc(-c2cc(-c3ccc4c(c3)CCCC4)[nH]c(=O)c2C#N)cc1 | 25.1 | 91.67 | 42.7 | 0.92 | 21.4 | 8.51 | 40.13 | > 100 | 20.3 | 85.4 | 0.75 | Active | 1255.6 | 2105.3 | 32.55 | Active | – |
| CC(C)c1ccc(-c2cc(-c3ccc4c(c3)CCCC4)nc(NCc3ccccc3)c2C#N)cc1 | 88.7 | 1890.16 | 97.3 | 1.01 | 53.2 | 614.63 | 48.3 | > 50 | 29.8 | 77.6 | 1.34 | inactive | 6325.08 | 3222.55 | 922.5 | – | – |
| CC(C)c1ccc(-c2cc(-c3ccc4c(c3)CCCC4)[nH]c(=S)c2C#N)cc1 | 31.6 | 101.5 | 36.7 | 5.41 | 18.2 | 12.66 | 41.84 | > 100 | 14.2 | 10.2 | 4.32 | Active | 1458.16 | 1843.42 | 25.58 | Active | – |

Reference: ChEMBL document CHEMBL1153793, “New pyridone, thioxopyridine, pyrazolopyridine and pyridine derivatives that modulate inflammatory mediators in stimulated RAW 264.7 murine macrophage” (Eur J Med Chem, 2009)
